Test results from ChEMBL document CHEMBL1131301, “Tyrosine kinase inhibitors. 14. Structure-activity relationships for methylamino-substituted derivatives of 4-[(3-bromophenyl)amino]-6-(methylamino)-pyrido[3,4-d]pyrimidine (PD 158780), a potent and specific inhibitor of the tyrosine kinase activity of receptors for the EGF family of growth factors” (J Med Chem, 1998).
Converted amounts (≈) assume the structure as drawn.

What was measured:
[1] = target: T1, Epidermal growth factor receptor (Homo sapiens, UniProt P00533); experiment: Inhibition of autophosphorylation of epidermal growth factor receptor in A431 cells in culture
T1 sequence (P00533 whole entry): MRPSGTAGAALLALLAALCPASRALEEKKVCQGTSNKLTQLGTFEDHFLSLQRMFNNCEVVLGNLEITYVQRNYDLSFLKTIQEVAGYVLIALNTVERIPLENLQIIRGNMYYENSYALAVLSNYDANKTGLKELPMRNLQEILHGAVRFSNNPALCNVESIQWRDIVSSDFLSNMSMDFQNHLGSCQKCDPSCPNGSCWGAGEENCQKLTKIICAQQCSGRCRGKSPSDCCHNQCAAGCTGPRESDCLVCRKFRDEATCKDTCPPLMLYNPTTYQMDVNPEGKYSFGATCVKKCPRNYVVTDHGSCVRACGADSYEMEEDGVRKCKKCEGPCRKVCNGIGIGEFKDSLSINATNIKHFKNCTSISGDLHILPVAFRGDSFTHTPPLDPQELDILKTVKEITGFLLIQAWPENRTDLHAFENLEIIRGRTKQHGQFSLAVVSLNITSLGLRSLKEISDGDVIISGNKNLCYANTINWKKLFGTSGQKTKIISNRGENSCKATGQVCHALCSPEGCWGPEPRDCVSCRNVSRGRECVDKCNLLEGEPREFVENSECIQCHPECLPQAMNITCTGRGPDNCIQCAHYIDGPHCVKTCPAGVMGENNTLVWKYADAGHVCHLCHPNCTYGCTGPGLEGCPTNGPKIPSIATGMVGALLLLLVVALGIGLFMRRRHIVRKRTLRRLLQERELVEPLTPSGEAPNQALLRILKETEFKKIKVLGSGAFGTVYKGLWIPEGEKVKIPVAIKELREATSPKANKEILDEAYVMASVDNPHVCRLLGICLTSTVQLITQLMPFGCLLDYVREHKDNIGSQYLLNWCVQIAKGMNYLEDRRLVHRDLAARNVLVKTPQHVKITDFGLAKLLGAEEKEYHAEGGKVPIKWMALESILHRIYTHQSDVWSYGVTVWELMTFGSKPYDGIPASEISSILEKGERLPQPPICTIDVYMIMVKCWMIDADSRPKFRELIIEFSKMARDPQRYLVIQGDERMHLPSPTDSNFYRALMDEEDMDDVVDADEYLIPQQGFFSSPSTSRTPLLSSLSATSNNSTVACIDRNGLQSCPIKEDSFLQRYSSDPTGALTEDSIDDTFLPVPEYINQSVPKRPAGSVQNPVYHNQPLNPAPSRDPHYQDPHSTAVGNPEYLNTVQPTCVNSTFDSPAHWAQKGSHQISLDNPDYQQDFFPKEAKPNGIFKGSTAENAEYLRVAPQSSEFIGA

[2] = Aqueous solubility ([…] degree C); assay type: physicochemical; settings: for S: buffer; for solubility: water, read-out: S
[3] = target: T1, Epidermal growth factor receptor; experiment: Inhibit of phosphorylation of a tyrosine/glutamic acid copolymer by epidermal growth factor receptor prepared from human A431 carcinoma cell vesicles by immunoaffinity chromatography.
[4] = target: T1, Epidermal growth factor receptor; experiment: Inhibition of tyrosine/glutamic acid copolymer phosphorylation by epidermal growth factor receptor prepared of human A431
Mus musculus [5] = experiment: Difference in days for treated (T) and control (C) EGFR tumor fragments to reach 750 mg in mice at 38 mg/kg ip dose, administration days 1-15; assay type: functional; settings: route intraperitoneal
Mus musculus [6] = experiment: Weight change of EGFR tumor bearing mice at 38 mg/kg ip dose, days 1-15 administration; assay type: functional; settings: route intraperitoneal
Mus musculus [7] = experiment: Ratio of the median treated EGFR tumor mass (mg)/median control mass*100% in mice at 38 mg/kg dose, ip b.i.d. days 1-15 administration; assay type: functional; settings: route intraperitoneal
Procedure, shortened: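 Nude mice (NCr nu/nu, 18-22 g) were randomized and implanted sc with tumor fragments in the right axilla on day 0. Tumor lines were A431 epidermoid, NIH 3T3 fibroblasts transfected with human EGFR, and MCF-7 breast. Dosing was ip or oral, by average cage weight, with 6 mice/dose group. Vehicle was 6% dimethylacetamide/94% 50 mM sodium lactate pH 4.0 (suspension), or isethionate salt in water.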

IC50 [3] [nM] | solubility [2] [µM] | SMILES | also measured
1 |  | Brc1cccc(Nc2ncnc3cnc(NCCCN4CCOCC4)cc23)c1 | IC50 [1]: 5.9 nM; S [2]: > 44 mM
1.1 |  | CNc1cc2c(Nc3cccc(C(F)(F)F)c3)ncnc2cn1 | 
0.19 |  | CNc1cc2c(Nc3cccc(Cl)c3)ncnc2cn1 | 
0.22 | 110 (≈ 41.2 µg/mL) | CN(CCO)c1cc2c(Nc3cccc(Br)c3)ncnc2cn1 | 
 |  | CNc1cc2c(Nc3cccc(C)c3)ncnc2cn1 | IC50 [1]: 23 nM; IC50 [4]: 0.45 nM; T-C (Mus musculus [5]): 2 days; Weight change (Mus musculus [6]): -0.9 g; T/C (Mus musculus [7]): 68%
1.5 | 12000 (≈ 4890 µg/mL) | Brc1cccc(Nc2ncnc3cnc(NCc4cccnc4)cc23)c1 | IC50 [1]: 13 nM
 | 32000 (≈ 15100 µg/mL) | CN1CCN(NCCCNc2cc3c(Nc4cccc(Br)c4)ncnc3cn2)CC1 | 
0.56 | 180 (≈ 72.8 µg/mL) | CN(CC(O)CO)c1cc2c(Nc3cccc(Br)c3)ncnc2cn1 (configuration not stated) | 
 | 39000 (≈ 15700 µg/mL) | CN(C)CCN(C)c1cc2c(Nc3cccc(Br)c3)ncnc2cn1 | 
0.19 | 20 (≈ 7.2 µg/mL) | OCCNc1cc2c(Nc3cccc(Br)c3)ncnc2cn1 | 
2.8 | 20 (≈ 5.59 µg/mL) | Cc1cccc(Nc2ncnc3cnc(N(C)C)cc23)c1 | 
 | 60 (≈ 20.7 µg/mL) | CN(C)c1cc2c(Nc3cccc(Br)c3)ncnc2cn1 | 
1.3 |  | Cc1cccc(Nc2ncnc3cnc(NCCc4c[nH]cn4)cc23)c1 | S [2]: > 30 mM
0.28 | 5000 (≈ 1870 µg/mL) | O=C(O)CNc1cc2c(Nc3cccc(Br)c3)ncnc2cn1 | 
 |  | Cc1cccc(Nc2ncnc3cnc(NCCN4CCOCC4)cc23)c1 | S [2]: > 40 mM
1.7 |  | CN(CCO)CCNc1cc2c(Nc3cccc(Br)c3)ncnc2cn1 | IC50 [1]: 27 nM; S [2]: > 45 mM
